Bioassay records: PubChem BioAssay, SRMLSC
This excerpt belongs to a sample that is enriched for hits.
Lung fibro prol: blocks proliferation of human lung fibroblasts; LL 47 human lung fibroblast viability, ATP luminescence; stronger effect = lower value; viability, % at 10 µM; 85,000 compounds, 1.1% hits;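 active = viability at or below 50% in the single dose screen; inactive = viability above 50%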;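 also: compound exposure lasted 72 h before the ATP readout; 100% = median luminescence of untreated cell-only wells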
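Benchmarks: Cell-only wells, no compound | Test system: LL 47 human lung fibroblasts, passage 12 or lower | Input: 1,150 cells/well | Measured by: CellTiter-Glo luminescence measuring cellular ATP | Medium: IMEM, 15% FBS supplement | Schedule: Overnight attachment after seeding, then 72 h compound exposure at 37 °C | Doses: Compound addition at 0.1% DMSO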
HCT116 bCat-KO: beta-catenin-lacking colon tumor cell growth suppression; HCT116 beta-catenin knockout viability, CellTiter-Glo, 60 h; stronger effect = lower value; viability, % at 10 µM; 140,000 compounds, 1.5% hits; AID 818;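 active = viability at or under a set limit, the compound median less 4 SD, cut at about 6% in these data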;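 also: 0% = Hyamine 1622 control at 20 µM and 100% = untreated cell control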
H69AR inhibit: blocks growth of human H69AR lung tumor cells. H69AR lung tumor viability, ATP luminescence, 72 h; stronger effect = lower value. viability, % at 10 µM. 85,000 compounds, 6% hits. AID 598;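 active = viability at or below 40%; inactive = viability above 40%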;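 also: multidrug resistant small cell line overexpressing MRP-1 efflux transporter; 100% = mean luminescence of untreated control wells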
HCT116 PTEN-null: PTEN-deleted cell growth suppression; HCT116 PTEN-null viability, CellTiter-Glo, 60 h; stronger effect = lower value; viability, % at 10 µM; 140,000 compounds, 1.2% hits;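 active = viability at or below a set limit, 4 SD under the median of all tested compounds, cut at about 3.7% in these data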;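 also: PTEN knockout HCT116 line with beta catenin targeted HCT116 as companion control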
HUVEC prolif 384: human endothelial cell proliferation inhibition. HUVEC proliferation, CellTiter-Glo luminescence, 72 h; stronger effect = lower value. viability, % at 10 µM (by protocol). 86,000 compounds, 1.1% hits. AID 648;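 active = viability at or below 30%; inactive = viability above 30%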;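 also: 100% = median luminescence of DMSO-only cell control wells on each plate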
The depositor's hits bear a star; . = not tested or not shown.

SMILES	Lung fibro prol	HCT116 bCat-KO	H69AR inhibit	HCT116 PTEN-null	HUVEC prolif 384
NC(=O)CC[C@@H]1NC(=O)[C@H](CO)NC(=O)c2cc([N+](=O)[O-])cc(I)c2NCCC[C@@H](C(N)=O)NC(=O)[C@H](Cc2ccc(O)cc2)NC1=O	.	97	.	101	.
CCOc1ccc(C(=O)Nc2ccc(NC(=O)c3ccco3)c(Cl)c2)cc1Cl	66	15	14*	13	31
CCOC(=O)C(C)Oc1cccc2c(=O)n(CC(=O)Nc3ccc4c(c3)OCCO4)ccc12 (centres undefined)	94	94	82	88	83
O=c1ccsn1Cc1ccccc1	8.6*	1.3*	1.3*	5	83
N#Cc1nc(COc2ccccc2)oc1NCCN1CCOCC1	.	102	.	88	.
COc1ccc(-c2nnc(SCC(=O)N3CCN(c4ccccc4)CC3)o2)cc1OC	94	91	14*	87	66
Cc1[nH]nc2c1C(c1ccoc1)C(C#N)=C(N)O2 (centres undefined)	100	96	97	82	92
CCC(C)C(NC(=O)OC(C)(C)C)C(=O)NCc1ccco1 (centres undefined)	98	80	101	78	96
O=Cc1cn(CC(=O)N2CCCc3ccccc32)c2ccccc12	96	87	35*	86	93
CC1(C)CC(=O)C2=C(C1)OC(N)=C(C#N)C21C(=O)N2CCCc3cccc1c32 (centres undefined)	100	96	91	97	108
COc1ccc(N2CCN(c3nc4ccccn4c(=O)c3C=O)CC2)cc1	.	96	.	99	.
O=C(Nc1ccc(Cl)c(Cl)c1)Nc1ccc(N2CCCC2)c(S(=O)(=O)Nc2ccccc2Cl)c1	.	1.6*	.	1.4*	.
Cc1cccc2c1CC(C)(C)N=C2C1=C(O)CCCC1=O	95	89	95	87	103
Cc1c(NC(=O)C2CCCO2)cccc1[N+](=O)[O-] (centres undefined)	.	94	.	92	.
CC1CCCCN1S(=O)(=O)c1ccc(C(=O)Nc2sccc2C(N)=O)cc1 (centres undefined)	94	55	75	80	79
O=C(COc1ccc(/C=N/NC(=O)c2cc3ccccc3o2)cc1Br)Nc1ccccc1	.	1.8*	.	3.5*	.
CC(C)Oc1ccccc1C1CC(=O)Nc2cc3c(cc21)OCO3 (centres undefined)	62	9	20*	12	45
Cn1c(=O)cc(SCC(=O)NCc2ccco2)c2ccccc21	88	90	108	98	90
COc1ccccc1-n1c(SCC(=O)Nc2ccc3c(c2)OCO3)nc2c(c1=O)SCC2	103	96	85	95	93
Cc1ccc(S(=O)(=O)N2CCCN(S(=O)(=O)c3ccc4c(c3)OCCO4)CC2)cc1	93	107	32*	92	95
CCC(c1nnnn1Cc1ccco1)N(Cc1ccccc1OC)Cc1cc2cc(C)ccc2[nH]c1=O (centres undefined)	86	55	79	40	81
CCOC(=O)c1ccccc1NC(=O)CN1CCC(n2nnc3cc(F)ccc32)CC1	93	.	27*	.	59
COc1ccc2cc(C(c3nnnn3C3CCCCC3)N3CCCCCC3)c3nnnn3c2c1 (centres undefined)	87	.	35*	.	85
Cc1cnc(C(=O)Nc2cccc3cccnc23)cn1	43*	17	3.6*	10	5.1*
CC(C)c1nc(SCC(=O)N2CCN(c3ccccc3)CC2)c2c(=O)n(C)c(=O)n(C)c2n1	89	32	84	39	70
SMILES	Lung fibro prol	HCT116 bCat-KO	H69AR inhibit	HCT116 PTEN-null	HUVEC prolif 384
Cc1cc(C)c2c(c1)/C(=C/C(=O)c1ccc(Br)s1)C(=O)N2	15*	1.8*	1.8*	1.8*	7.1*
O=C(Nc1ccc2nn(-c3ccccc3)nc2c1)c1ccc2c(c1)OCCO2	.	55	58	53	49
CCCCc1nc2sc3c(SCC(=O)NCc4ccco4)ncnc3c2c2c1CCC2	47*	14	32*	36	56
S=c1[nH]nc(COc2ccc(Cl)cc2)n1C1CCCCC1	88	90	64	90	89
CC1CC1C(=O)Nc1nc(-c2ccccn2)cs1 (centres undefined)	88	21	79	16	83
COc1ccc(/C=N/NC(=O)c2nc(Cl)c(Cl)c(N)c2Cl)cc1COc1ccc(F)cc1F	.	2.0*	.	5	.
C1CCN(c2nc(N3CCCC3)nc(N3CCNCC3)n2)C1	86	62	6.0*	51	90
CCN1CCN(c2ncc3c(n2)CC(c2cc(OC)c(OC)c(OC)c2)CC3=O)CC1 (centres undefined)	51	15	17*	18	51
COc1ccc(F)cc1S(=O)(=O)N1CCC(C(N)=O)CC1	96	92	95	100	86
O=C(Nc1ccncc1)C1CCCN(S(=O)(=O)c2cccc3cccnc23)C1 (centres undefined)	57	23	24*	23	67
COc1cccc(C2=NOC(C(=O)NCc3ccco3)C2)c1 (centres undefined)	95	61	36*	50	73
C/C=C(\CS(=O)(=O)c1ccccc1)S(=O)(=O)c1ccccc1	64	52	25*	36	89
Cc1ccc2cc(C#N)c(SCc3nnc(-c4ccccc4[N+](=O)[O-])o3)nc2c1	.	1.4*	.	1.2*	.
Cn1c(=O)c2c(nc(NCc3ccc4c(c3)OCO4)n2Cc2ccccc2Cl)n(C)c1=O	89	81	38*	93	65
COc1nc(Nc2ccc(O)cc2)nc(OC(C(F)(F)F)C(F)(F)F)n1	92	85	87	75	95
O=C1CC(c2cccc(Cl)c2)Cc2nc(N3CCN(c4ccccc4)CC3)ncc21 (centres undefined)	92	79	97	77	85
Cc1cccc(C)c1OCC(=O)Nc1oc(-c2ccccc2)c(-c2ccccc2)c1C#N	96	.	27*	.	68
CCc1cc2c(=O)[nH]c(N3CCCC3)nc2s1	.	91	.	87	.
Oc1ccc(F)cc1-c1cc(-c2ccc3c(c2)OCCO3)n[nH]1	77	18	37*	44	66
CN(C)CCOc1nc(-c2ccccc2)nc2c1oc1ccccc12	30*	2.0*	2.3*	3.0*	4.4*
Cc1ccc(/C=c2\s/c(=C(/C#N)C(=O)N3CCCC3)n(Cc3ccco3)c2=O)s1	97	54	37*	48	59
Cc1cc2c(c(=O)n1Cc1cccnc1)C(c1ccc(F)cc1)C(C#N)=C(N)O2 (centres undefined)	95	96	70	96	93
COC(=O)c1ccccc1NC1=C/C(=N\S(=O)(=O)c2cccs2)c2ccccc2C1=O	5.7*	1.8*	23*	1.7*	4.0*
O=C(Nc1ccc(N2CCOCC2)c(Cl)c1)c1c(F)c(F)c(F)c(F)c1F	87	20	32*	26	90
Cc1ccc(S(=O)(=O)/N=C2/C=C(Sc3ncn[nH]3)C(=O)c3ccccc32)c(C)c1	.	1.9*	.	2.8*	.
CCCCCCOC(=O)Sc1nc2ccccc2o1	102	105	64	96	73
CCOC(=O)C(C)(C)N(Cc1ccc(C)cc1)S(=O)(=O)c1ccc(Cl)c([N+](=O)[O-])c1	.	0.9*	.	0.8*	.
COc1cccc2c1C(=O)C=C(C)C2=O	.	1.8*	.	2.9*	.
O=C(COC(=O)c1ccc(-c2ccc([N+](=O)[O-])cc2)o1)NC(=O)NC1CCCCC1	.	93	.	92	.
